Source: ChEMBL document CHEMBL3244425 (J Med Chem, 1979)

Columns and labels:
[1] = Fraction unbound in 22% albino mouse serum at 10 uM by equilibrium dialysis method in presence of diisopropyl fluorophosphate; format: ADME, cell-free
serum albumin = serum albumin (Homo sapiens, UniProt P02768); assay: Binding affinity to human serum albumin at 10 uM after 12 to 20 hrs by scintillation spectrometry; format: ADME
Outline: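 HSA as supplied (lipid under 10 mg/g), 1% (10 mg/mL) in 0.05 M buffer. Equilibrium dialysis against buffer for 12-20 h at room temperature, with 10 μM radiolabeled substrate. Free percentage is taken from the ratio of radioactivities on the two sides, then corrected for partial hydrolysis using TLC of ether extracts.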

[2] = Ratio of oxazepam level in brain to blood in albino mouse at 10 mg equivalent of oxazepam/kg after 1 min; format: ADME, tissue-based
[3] = Ratio of oxazepam level in brain to blood in albino mouse at 10 mg equivalent of oxazepam/kg after 10 mins; format: ADME, tissue-based
Mus musculus [4] = assay: Drug excretion in albino mouse assessed as unexcreted drug at 10 mg equivalent of oxazepam/kg after 100 to 150 hrs; format: ADME, organism-based; settings: in vivo
[5] = Ratio of oxazepam level in brain to blood in albino mouse at 10 mg equivalent of oxazepam/kg after 30 mins; format: ADME, tissue-based; settings: 0.5 h
[6] = Ratio of oxazepam level in brain to blood in albino mouse at 10 mg equivalent of oxazepam/kg after 3 mins; format: ADME, tissue-based; settings: 0.05 h
[7] = Ratio of oxazepam level in brain to blood in albino mouse at 10 mg equivalent of oxazepam/kg after 5 mins; format: ADME, tissue-based
[8] = Ratio of oxazepam level in brain to blood in albino mouse at 10 mg equivalent of oxazepam/kg after 40 mins; format: ADME, tissue-based
[9] = Ratio of oxazepam level in brain to blood in albino mouse at 10 mg equivalent of oxazepam/kg after 6 mins; format: ADME, tissue-based; settings: 0.1 h
[10] = Ratio of oxazepam level in brain to blood in albino mouse at 10 mg equivalent of oxazepam/kg after 20 mins; format: ADME, tissue-based
[11] = Ratio of oxazepam level in brain to blood in albino mouse at 10 mg equivalent of oxazepam/kg after 12 mins; format: ADME, tissue-based; settings: 0.2 h
Mus musculus [12] = assay: Drug excretion in albino mouse assessed as unexcreted drug at 10 mg equivalent of oxazepam/kg after 150 hrs; format: ADME, organism-based; settings: in vivo
[13] = Ratio of oxazepam level in brain to blood in albino mouse at 15 mg equivalent of oxazepam/kg after 1 min; format: ADME, tissue-based
[14] = Ratio of oxazepam level in brain to blood in albino mouse at 15 mg equivalent of oxazepam/kg after 6 mins; format: ADME, tissue-based; settings: 0.1 h
[15] = Ratio of oxazepam level in brain to blood in albino mouse at 15 mg equivalent of oxazepam/kg after 3 mins; format: ADME, tissue-based; settings: 0.05 h
[16] = Ratio of oxazepam level in brain to blood in albino mouse at 15 mg equivalent of oxazepam/kg after 20 mins; format: ADME, tissue-based
[17] = Ratio of oxazepam level in brain to blood in albino mouse at 15 mg equivalent of oxazepam/kg after 40 mins; format: ADME, tissue-based
[18] = Ratio of oxazepam level in brain to blood in albino mouse at 15 mg equivalent of oxazepam/kg after 12 mins; format: ADME, tissue-based; settings: 0.2 h
[19] = Ratio of oxazepam level in brain to blood in albino mouse at 10 mg equivalent of oxazepam/kg after 2 mins; format: ADME, tissue-based
[20] = Ratio of oxazepam level in brain to blood in albino mouse at 5 mg equivalent of oxazepam/kg after 10 mins; format: ADME, tissue-based
[21] = Ratio of oxazepam level in brain to blood in albino mouse at 5 mg equivalent of oxazepam/kg after 5 mins; format: ADME, tissue-based
[22] = Ratio of oxazepam level in brain to blood in albino mouse at 5 mg equivalent of oxazepam/kg after 2 mins; format: ADME, tissue-based
[23] = Ratio of oxazepam level in brain to blood in albino mouse at 5 mg equivalent of oxazepam/kg after 20 mins; format: ADME, tissue-based
[24] = Ratio of oxazepam level in brain to blood in albino mouse at 5 mg equivalent of oxazepam/kg after 40 mins; format: ADME, tissue-based
[25] = Ratio of oxazepam level in brain to blood in albino mouse at 5 mg equivalent of oxazepam/kg after 1 min; format: ADME, tissue-based
Mus musculus [26] = assay: Drug excretion in albino mouse assessed as unexcreted drug at 5 mg equivalent of oxazepam/kg after 150 hrs; format: ADME, organism-based; settings: in vivo
[27] = Ratio of oxazepam level in brain to blood in albino mouse at 5 mg equivalent of oxazepam/kg after 3 mins; format: ADME, tissue-based; settings: 0.05 h
Mus musculus [28] = assay: Drug excretion in albino mouse assessed as unexcreted drug at 5 mg equivalent of oxazepam/kg after 96 hrs; format: ADME, organism-based; settings: in vivo
Mus musculus [29] = assay: Drug excretion in albino mouse assessed as unexcreted drug at 10 mg equivalent of oxazepam/kg after 96 hrs; format: ADME, organism-based; settings: in vivo

serum albumin, sequence (P02768 whole entry): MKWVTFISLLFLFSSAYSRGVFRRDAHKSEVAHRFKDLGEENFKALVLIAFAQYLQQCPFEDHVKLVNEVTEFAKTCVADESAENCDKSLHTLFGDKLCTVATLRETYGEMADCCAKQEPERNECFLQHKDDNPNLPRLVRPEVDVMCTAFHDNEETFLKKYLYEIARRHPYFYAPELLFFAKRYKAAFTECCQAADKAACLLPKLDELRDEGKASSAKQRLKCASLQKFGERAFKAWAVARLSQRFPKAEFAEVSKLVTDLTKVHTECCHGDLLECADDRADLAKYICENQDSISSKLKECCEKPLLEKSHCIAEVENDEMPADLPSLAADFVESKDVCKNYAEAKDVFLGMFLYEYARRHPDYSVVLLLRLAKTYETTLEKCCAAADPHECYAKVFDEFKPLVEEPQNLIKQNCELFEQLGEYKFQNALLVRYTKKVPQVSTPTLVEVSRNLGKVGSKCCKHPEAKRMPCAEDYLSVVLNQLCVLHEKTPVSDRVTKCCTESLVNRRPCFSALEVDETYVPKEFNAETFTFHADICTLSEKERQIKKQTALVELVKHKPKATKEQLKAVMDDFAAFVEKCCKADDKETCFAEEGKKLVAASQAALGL

## CCC(CC)C(=O)OC1N=C(c2ccccc2)c2cc(Cl)ccc2NC1=O (stereo not given)
[1]
  fraction unbound at 10 µM: 0.038
Serum albumin
  fraction unbound at 10 µM: 0.06

## CC(=O)OC1N=C(c2ccccc2)c2cc(Cl)ccc2NC1=O (stereo not given)
[1]
  fraction unbound at 10 µM: 0.285
Serum albumin
  fraction unbound at 10 µM: 0.246

## CCCC(=O)OC1N=C(c2ccccc2)c2cc(Cl)ccc2NC1=O (stereo not given)
[1]
  fraction unbound at 10 µM: 0.149
Serum albumin
  fraction unbound at 10 µM: 0.089

## CC(C)C(=O)OC1N=C(c2ccccc2)c2cc(Cl)ccc2NC1=O (stereo not given)
[1]
  fraction unbound at 10 µM: 0.147
Serum albumin
  fraction unbound at 10 µM: 0.078

## COC(=O)CCC(=O)OC1N=C(c2ccccc2)c2cc(Cl)ccc2NC1=O (stereo not given)
[1]
  fraction unbound at 10 µM: 0.299
Serum albumin
  fraction unbound at 10 µM: 0.172

## O=C(CCCc1ccccc1)OC1N=C(c2ccccc2)c2cc(Cl)ccc2NC1=O (stereo not given)
[1]
  fraction unbound at 10 µM: 0.102
Serum albumin
  fraction unbound at 10 µM: 0.034

## O=C(CCc1ccccc1)OC1N=C(c2ccccc2)c2cc(Cl)ccc2NC1=O (stereo not given)
Serum albumin
  fraction unbound at 10 µM: 0.052

## CC(Cc1ccccc1)C(=O)OC1N=C(c2ccccc2)c2cc(Cl)ccc2NC1=O (stereo not given)
[1]
  fraction unbound at 10 µM: 0.111
Serum albumin
  fraction unbound at 10 µM: 0.051

## CC(=O)OC1N=C(c2ccccc2)c2cc(Cl)ccc2N[14C]1=O (stereo not given)
[2]
  Ratio: 4
[3]
  Ratio: 2.4
Mus musculus [4]
  Drug recovery: 0%
[5]
  Ratio: 4
[6]
  Ratio: 3.4
[7]
  Ratio: 2

## CCC(=O)OC1N=C(c2ccccc2)c2cc(Cl)ccc2N[14C]1=O (stereo not given)
[8]
  Ratio: 2.8
[2]
  Ratio: 3.8
[9]
  Ratio: 3
[10]
  Ratio: 2.8
[6]
  Ratio: 2
[11]
  Ratio: 2.4
Mus musculus [12]
  Drug recovery: 19%

## CCCC(=O)OC1N=C(c2ccccc2)c2cc(Cl)ccc2N[14C]1=O (stereo not given)
[13]
  Ratio: 0.2
[14]
  Ratio: 0.4
[15]
  Ratio: 0.3
[16]
  Ratio: 1.4
[17]
  Ratio: 2
[18]
  Ratio: 0.8

## CCC(CC)C(=O)OC1N=C(c2ccccc2)c2cc(Cl)ccc2N[14C]1=O (stereo not given)
[8]
  Ratio: 1.7
[3]
  Ratio: 1
[10]
  Ratio: 1.1
[5]
  Ratio: 1.4
[7]
  Ratio: 0.6
[19]
  Ratio: 0.7

## CC(C)C(=O)OC1N=C(c2ccccc2)c2cc(Cl)ccc2N[14C]1=O (stereo not given)
[20]
  Ratio: 1.8
[21]
  Ratio: 1.2
[22]
  Ratio: 0.7
[23]
  Ratio: 1.9
[24]
  Ratio: 2.3

## O=C(CCCc1ccccc1)OC1N=C(c2ccccc2)c2cc(Cl)ccc2N[14C]1=O (stereo not given)
[25]
  Ratio: 0.5
[20]
  Ratio: 0.4
Mus musculus [26]
  Drug recovery: 38%
[21]
  Ratio: 0.3
[23]
  Ratio: 1
[24]
  Ratio: 0.9
[27]
  Ratio: 0.5

## O=C(CCc1ccccc1)OC1N=C(c2ccccc2)c2cc(Cl)ccc2N[14C]1=O (stereo not given)
[25]
  Ratio: 0.6
[20]
  Ratio: 0.5
[21]
  Ratio: 0.5
Mus musculus [28]
  Drug recovery: 26%
[23]
  Ratio: 1.4
[24]
  Ratio: 2.2
[27]
  Ratio: 0.4

## CC(C)CC(=O)OC1N=C(c2ccccc2)c2cc(Cl)ccc2NC1=O (stereo not given)
[1]
  fraction unbound at 10 µM: 0.067
Serum albumin
  fraction unbound at 10 µM: 0.093

## CC(C)(C)C(=O)OC1N=C(c2ccccc2)c2cc(Cl)ccc2N[14C]1=O (stereo not given)
[3]
  Ratio: 2.2
[10]
  Ratio: 2
[5]
  Ratio: 2.5
[6]
  Ratio: 1.7
[7]
  Ratio: 2
Mus musculus [29]
  Drug recovery: 7%

## CC(C)(Cc1ccccc1)C(=O)OC1N=C(c2ccccc2)c2cc(Cl)ccc2NC1=O (stereo not given)
[1]
  fraction unbound at 10 µM: 0.113
Serum albumin
  fraction unbound at 10 µM: 0.022

## CC(Cc1ccccc1)C(=O)OC1N=C(c2ccccc2)c2cc(Cl)ccc2N[14C]1=O (single isomer, unassigned; (+))
Mus musculus [26]
  Drug recovery: 34%

## CC(Cc1ccccc1)C(=O)OC1N=C(c2ccccc2)c2cc(Cl)ccc2N[14C]1=O (single isomer, unassigned; (-))
[20]
  Ratio: 1.6
[21]
  Ratio: 1.1
[23]
  Ratio: 2
[24]
  Ratio: 2.1
[27]
  Ratio: 0.3
